# Rce1 inhib: yeast Ras-converting enzyme inhibition | calls only | yeast membranes, quenched prenylated peptide cleavage fluorescence | 0.27% of 290,000 active | Q03530;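 active = fall in fluorescence gain of 50% or more versus controls, with final raw signal at or below 3038400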;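 also: plate controls were neutral control wells for no effect and wells lacking membranes for full effect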
# Target sequence (Q03530 whole entry, looked up): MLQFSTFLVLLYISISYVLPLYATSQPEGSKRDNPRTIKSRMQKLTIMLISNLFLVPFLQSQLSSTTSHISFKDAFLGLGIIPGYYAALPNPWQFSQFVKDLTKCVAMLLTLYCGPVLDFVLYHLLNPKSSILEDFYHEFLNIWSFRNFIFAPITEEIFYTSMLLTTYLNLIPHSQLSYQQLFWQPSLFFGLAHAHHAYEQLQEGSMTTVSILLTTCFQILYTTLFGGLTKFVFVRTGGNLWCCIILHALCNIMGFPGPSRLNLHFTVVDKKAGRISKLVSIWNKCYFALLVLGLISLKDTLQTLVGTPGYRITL
# PG9 Ab binder: binds the HIV-1 gp120 antibody PG9; TR-FRET gp120-PG9 antibody binding; AID 624416; inhibition, % at 6.7 µM; 0.43% of 360,000 active; in the data active = inhibition above about 8.5%
# beta cell repl: induces beta-cell replication in MIN6 cells; MIN6 cells proliferation, ATPlite luminescence, 48 h; cells starved in 0.2% serum; 100% = growth in 10% serum; proliferation, % at 10 µM; 0.29% of 330,000 active; AID 2380;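 active = compounds whose signal lies at least 3.5 SD above the mean of all wells on their plate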;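 also: 0% = DMSO-treated cells in low-serum medium and 100% = 10% serum control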
# Rev-erbA mod: modulators of human Rev-erb alpha DNA binding. P20393. activity, % at 10 µM. Rev-erbα–FITC-DNA binding, fluorescence polarization, 90 min. 0.79% of 370,000 active;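 active = activity above about 14%, limit read from the data; passing the limit was not always enough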;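 also: 0% = DMSO wells with 35 nM protein and 100% = DMSO wells with 750 nM protein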
# Yeast superoxide: lowers age-related superoxide in aged yeast cells. 0.18% of 330,000 active. superoxide response (% of plate mean), % at 10 µM. AID 2690. S. cerevisiae aged cells, superoxide DHE fluorescence; hits give low values;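 active = superoxide response under a set limit, about three screen SD below normal, cut at about 65% in these data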;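 also: yeast aged for seven days with compound at 30 °C before DHE staining; 100% = average MFI of all compound-treated wells on the plate with controls excluded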
# UCH37 inh: blocks the human deubiquitinase UCH37 | Q9Y5K5 | purified proteasome/UCH37, Ub-AMC cleavage fluorescence | inhibition, % (concentration not given with the values) | 0.33% of 330,000 active;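 active = mean inhibition over replicate wells above about 20%, limit read from the data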;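 also: 0% = compound-free wells with enzyme and 100% = wells lacking proteasome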
#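 Test system – human UCH37 enzyme supplied as purified proteasome complex · Incubation – 30 min preincubation with enzyme, 25 min cleavage at room temperature · Detection – AMC fluorescence from Ub-AMC cleavage, excitation 355 nm, emission 460 nm · Benchmarks – no-proteasome wells (full inhibition) and compound-free wells (no inhibition)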
# PG9 binder conf: PG9 antibody binding, confirmed | shares compounds with PG9 Ab binder | TR-FRET PG9 antibody binding, biochemical | inhibition, % at 6.7 µM | 90% of 1,500 active | AID 651571; in the data active = inhibition above about 9%
# PGV04 counter: binds control antibody PGV04 in PG9 binder counter-screen; shares compounds with PG9 Ab binder; TR-FRET PGV04 antibody-gp120 binding, biochemical; inhibition, % at 6.7 µM; 95% of 1,500 active; in the data active = inhibition above about 9.5%
# PG9 bind DR: small molecules binding HIV-1 gp120 antibody PG9 | TR-FRET PG9 antibody-gp120 binding inhibition | shares compounds with PG9 Ab binder | IC50, µM | 95 tested, under 10 active | AID 651848; in the data active = IC50 below about 10 µM
# PGV04 DR counter: counter-screen for PG9 binders: binding to control antibody PGV04; shares compounds with PG9 Ab binder; 20% of 95 active; TR-FRET binding to control antibody PGV04; IC50, µM; AID 651937
# PG126 DR counter: binds control antibody PG126 in PG9 counter-screen | shares compounds with PG9 Ab binder | TR-FRET binding to antibody PG126, counterscreen | AID 651939 | 20% of 95 active | IC50, µM
# The depositor's hits bear a star; i = inactive; . = no result given. Sampled rows, rich in hits. Any-hit rate of the full collection: about 1.9%. Rule as the data show it, unless noted: active = IC50 below about 9 µM; inactive = the rest.
SMILES,Rce1 inhib,PG9 Ab binder,beta cell repl,Rev-erbA mod,Yeast superoxide,UCH37 inh,PG9 binder conf,PGV04 counter,others
N#Cc1c(N)nc2c(c1-c1ccc3c(c1)OCO3)CCCCCC2,i,1,-2,-1,109,-3,.,.,
CCOC(=O)c1nn(-c2ccc(C)cc2)c(=O)cc1OCC(=O)Nc1cccc(OC)c1,i,2,-3,-10,92,-11,.,.,
Cc1onc(-c2ccccc2Cl)c1C(=O)Nc1nnc(-c2ccc(Br)cc2)s1,i,27*,-6,0,102,-31,31*,49*,
O=C(NN=C/C(Br)=C/c1ccccc1)c1cccs1,.,.,.,.,.,5,.,.,
O=C(O)c1cccc(N2C(=O)c3cc4cccc(Br)c4cc3C2=O)c1,i,14*,-4,5,106,-9,16*,22*,
COc1ccccc1-n1cc(-c2ccc(Br)cc2)[nH]c1=S,i,-1,-1,3,76,6,.,.,
Fc1ccccc1C=Nn1c(COc2ccccc2)n[nH]c1=S,.,.,.,.,.,5,.,.,
O=C(Cn1nnc2c(cnn2-c2ccc(F)cc2)c1=O)Nc1ccccc1C(F)(F)F,i,11*,-1,17,96,-99,14*,20*,
CC(=NNC(=O)c1nnn(-c2nonc2N)c1-c1ccc2c(c1)OCO2)c1cccs1,.,.,.,.,.,-5,.,.,
COc1cc(C(=O)OC(C)C(=O)NC2CCCCC2C)c([N+](=O)[O-])cc1OC (stereo not given),i,-1,0,-5,107,4,.,.,
COc1ccc2[nH]c(=O)c(COC(=O)c3cccs3)cc2c1,i,33*,0,3,105,-46,16*,26*,
COc1ccc([C@@H]2CC(=O)c3c(O)cc(O[C@@H]4OC(CO[C@@H]5OC(C)[C@H](O)[C@@H](O)[C@H]5O)[C@@H](O)[C@H](O)[C@H]4O)cc3O2)cc1O (stereo not given in full),.,0,-2,1,70,2,.,.,
N#Cc1c(SC(C(=O)O)c2ccccc2)nc2c(c1-c1cccs1)CCCC2 (stereo not given),i,20*,-4,-8,89,3,32*,44*,
Cc1ccc(-c2nnc(N3CCCCC3)c3ccccc23)cc1S(=O)(=O)N(C)C,i,-2,-1,0,93,4,.,.,
Oc1ccc(C=NNc2ccc(Cl)nn2)cc1O,.,.,.,.,.,12,.,.,
COc1ccc(CN(C)C(=O)c2cc(-c3ccccc3)nc3ccc(C)cc23)c(OC)c1,.,-1,.,6,.,.,.,.,
Cc1ccc(NC(=O)CCn2cnc3ccccc3c2=O)cc1Cl,i,13*,-2,9,89,0,18*,23*,
CCC(=O)Nc1ccc2oc(-c3cccnc3)nc2c1,i,1,1,0,83,-128,.,.,
COC(=O)C1CC(=NNS(=O)(=O)c2ccc(C)cc2)c2ccccc2C1 (stereo not given),.,.,.,.,.,5,.,.,
CC(=O)c1cccc(NC(=O)c2cccc(N3C(=O)c4ccccc4C3=O)c2)c1,i,22*,-1,-10,111,6,25*,22*,PG9 bind DR=i;PGV04 DR counter=i;PG126 DR counter=i
CCC(=O)Nc1nc2ccc(NC(C)=O)cc2s1,i,0,1,4,100,0,.,.,
Cc1ccc(CNC(=O)CSc2nc(C)cc(C)c2C#N)cc1,.,58*,4,14,104,5,39*,45*,
CC(=NNC(=O)CN1CCN(Cc2ccccc2)CC1)c1cccs1,.,.,.,.,.,5,.,.,

# Screening data deposited in PubChem by several laboratories.
